According to ChEMBL document CHEMBL4354826, “Structure-Based Discovery of SD-36 as a Potent, Selective, and Efficacious PROTAC Degrader of STAT3 Protein” (J Med Chem, 2019):
Calls of active or inactive are those of the source. No cut-off for these calls is given here.

Tests used:
[1] = target: Signal transducer and activator of transcription 3 (Homo sapiens, UniProt P40763); assay: Binding affinity to recombinant human His/SUMO-tagged STAT3 (127 to 688 residues) expressed in Escherichia coli Rosetta (DE3) incubated for 1 hr by fluorescence polarization assay
Sequence of Signal transducer and activator of transcription 3 (P40763 whole entry, the tested form may be a part): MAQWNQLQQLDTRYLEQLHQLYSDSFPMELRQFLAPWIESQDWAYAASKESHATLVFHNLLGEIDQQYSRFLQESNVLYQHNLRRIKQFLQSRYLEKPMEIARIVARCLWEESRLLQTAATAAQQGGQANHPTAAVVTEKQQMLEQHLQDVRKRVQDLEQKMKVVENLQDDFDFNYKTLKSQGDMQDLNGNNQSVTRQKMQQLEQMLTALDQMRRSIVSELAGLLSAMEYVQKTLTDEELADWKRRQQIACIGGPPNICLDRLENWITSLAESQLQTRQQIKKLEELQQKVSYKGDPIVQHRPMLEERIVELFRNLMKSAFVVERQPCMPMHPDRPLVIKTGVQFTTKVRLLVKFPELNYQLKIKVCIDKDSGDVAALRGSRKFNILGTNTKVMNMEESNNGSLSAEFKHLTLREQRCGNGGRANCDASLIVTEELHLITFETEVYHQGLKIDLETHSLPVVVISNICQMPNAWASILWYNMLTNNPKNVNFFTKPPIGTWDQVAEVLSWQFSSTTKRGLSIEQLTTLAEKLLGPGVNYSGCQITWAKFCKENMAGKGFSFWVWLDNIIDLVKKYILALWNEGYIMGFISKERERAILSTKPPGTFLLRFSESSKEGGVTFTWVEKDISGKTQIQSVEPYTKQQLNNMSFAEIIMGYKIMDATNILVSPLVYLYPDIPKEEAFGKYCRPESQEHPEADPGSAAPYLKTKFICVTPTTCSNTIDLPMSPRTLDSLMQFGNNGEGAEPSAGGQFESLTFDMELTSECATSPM

[2] = target: T1, Protein cereblon/Signal transducer and activator of transcription 3 (Homo sapiens, UniProt P40763+Q96SW2); assay: Protac activity at CRBN/STAT3 in human MOLM16 cells assessed as degradation of STAT3 incubated for 4 hrs by Western blot analysis; type: cell-based
Summary of the method: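 Molm-16 cells treated 4 h with serially diluted compound. Lysates immunoblotted (SDS–PAGE, PVDF, 5% blocker/TBST, chemiluminescence) for total STAT3 and pSTAT3 Y705. DC50 taken as the concentration reducing total STAT3 by 50%.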
Target sequence in this assay (P40763 whole entry): as the sequence (P40763 whole entry, the tested form may be a part) above
Target sequence in this assay (Q96SW2 whole entry): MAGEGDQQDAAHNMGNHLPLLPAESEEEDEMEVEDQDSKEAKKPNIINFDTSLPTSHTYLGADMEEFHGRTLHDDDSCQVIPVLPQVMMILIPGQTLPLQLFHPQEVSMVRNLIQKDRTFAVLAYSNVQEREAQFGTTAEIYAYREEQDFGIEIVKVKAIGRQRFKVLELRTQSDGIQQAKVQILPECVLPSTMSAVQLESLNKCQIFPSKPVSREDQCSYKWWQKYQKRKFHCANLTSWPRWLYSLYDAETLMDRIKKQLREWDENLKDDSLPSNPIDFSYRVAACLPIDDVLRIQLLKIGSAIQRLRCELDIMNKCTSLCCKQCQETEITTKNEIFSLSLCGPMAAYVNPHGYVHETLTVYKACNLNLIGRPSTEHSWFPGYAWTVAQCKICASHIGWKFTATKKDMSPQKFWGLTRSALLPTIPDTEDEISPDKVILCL

SU-DHL-1 = assay: Antiproliferative activity against human SUDHL1 cells assessed as reduction in cell viability incubated for 4 days by cell-titer glo luminescent assay; type: functional, cell-based; conditions: SU-DHL-1, 96 h
Summary of the method: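 Viability assay: cells incubated with serially diluted compounds for 4 days, viability read by CellTiter-Glo luminescence; IC50 from concentration–response.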

[3] = target: T2, Protein cereblon/Signal transducer and activator of transcription 5B (Homo sapiens) (UniProt P51692+Q96SW2); assay: Protac activity at CRBN/STAT5B in human MOLM16 cells assessed as degradation of STAT5B at 0.01 to 10 uM incubated for 4 hrs by Western blot analysis; type: cell-based
T2 sequence (P51692 whole entry, looked up): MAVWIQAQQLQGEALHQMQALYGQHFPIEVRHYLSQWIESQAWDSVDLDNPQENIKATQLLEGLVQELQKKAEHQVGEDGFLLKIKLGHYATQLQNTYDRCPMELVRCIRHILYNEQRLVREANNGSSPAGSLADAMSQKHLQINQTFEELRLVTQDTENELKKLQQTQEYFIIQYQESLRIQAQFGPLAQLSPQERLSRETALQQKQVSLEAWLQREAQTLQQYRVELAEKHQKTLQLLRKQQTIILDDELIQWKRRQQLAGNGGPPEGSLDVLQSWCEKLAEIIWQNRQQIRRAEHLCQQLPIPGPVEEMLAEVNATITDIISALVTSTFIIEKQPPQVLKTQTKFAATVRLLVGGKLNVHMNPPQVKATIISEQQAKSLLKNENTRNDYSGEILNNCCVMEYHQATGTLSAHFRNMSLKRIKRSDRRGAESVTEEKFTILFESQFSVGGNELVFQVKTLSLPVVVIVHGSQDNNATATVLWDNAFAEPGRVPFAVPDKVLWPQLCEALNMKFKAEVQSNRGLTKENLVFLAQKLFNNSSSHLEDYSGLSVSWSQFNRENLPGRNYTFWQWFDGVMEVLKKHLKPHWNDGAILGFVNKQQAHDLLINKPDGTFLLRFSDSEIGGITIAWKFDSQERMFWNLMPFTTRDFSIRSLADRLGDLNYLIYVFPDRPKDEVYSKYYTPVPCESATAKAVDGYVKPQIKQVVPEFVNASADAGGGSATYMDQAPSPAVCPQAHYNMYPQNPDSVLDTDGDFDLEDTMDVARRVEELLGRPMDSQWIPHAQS
T2 sequence (Q96SW2 whole entry, looked up): as the sequence (Q96SW2 whole entry) above
Summary of the method: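 Molm-16 cells treated 4 h with test compound at 0.01–10 μM, or control compounds at 10 μM. Lysates separated by SDS–PAGE, transferred to PVDF, blocked 1 h in 5% blocker/TBST, probed for each STAT protein, and detected by chemiluminescence.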

[4] = target: T1, Protein cereblon/Signal transducer and activator of transcription 3; assay: Protac activity at CRBN/STAT3 in human SUDHL1 cells assessed as degradation of STAT3 at 0.01 to 10 uM incubated for 18 hrs by Western blot analysis; type: cell-based
Summary of the method: (§1)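 SU-DHL-1 cells treated 18 h with test compound at 0.01–10 μM, or control compounds at 10 μM. Lysates separated by SDS–PAGE, transferred to PVDF, blocked 1 h in 5% blocker/TBST, probed for each STAT protein, and detected by chemiluminescence.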
Target sequence in this assay (P40763 2-770 limits assumed): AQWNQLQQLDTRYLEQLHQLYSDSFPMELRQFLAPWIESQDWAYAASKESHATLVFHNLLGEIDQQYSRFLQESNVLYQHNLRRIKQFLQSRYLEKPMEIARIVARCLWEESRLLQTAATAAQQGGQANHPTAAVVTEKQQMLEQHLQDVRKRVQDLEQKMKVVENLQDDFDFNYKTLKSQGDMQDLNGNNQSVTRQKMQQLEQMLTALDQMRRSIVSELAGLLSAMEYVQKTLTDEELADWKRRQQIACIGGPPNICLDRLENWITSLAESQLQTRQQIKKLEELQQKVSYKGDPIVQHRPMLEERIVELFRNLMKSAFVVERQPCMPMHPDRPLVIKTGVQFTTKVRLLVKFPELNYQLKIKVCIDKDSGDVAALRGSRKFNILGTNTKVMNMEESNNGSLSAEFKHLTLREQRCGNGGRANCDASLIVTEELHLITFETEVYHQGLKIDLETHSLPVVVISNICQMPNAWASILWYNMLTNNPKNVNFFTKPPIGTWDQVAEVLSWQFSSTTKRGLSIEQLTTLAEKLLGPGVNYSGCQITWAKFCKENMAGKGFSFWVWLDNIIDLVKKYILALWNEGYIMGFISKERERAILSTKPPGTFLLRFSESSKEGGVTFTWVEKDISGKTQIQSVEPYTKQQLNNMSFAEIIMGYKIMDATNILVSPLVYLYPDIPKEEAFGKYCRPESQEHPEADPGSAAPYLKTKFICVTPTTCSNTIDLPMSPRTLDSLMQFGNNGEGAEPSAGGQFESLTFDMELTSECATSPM
Target sequence in this assay (Q96SW2 whole entry partner): as the sequence (Q96SW2 whole entry) above

[5] = target: Protein cereblon/Signal transducer and activator of transcription 1-alpha/beta (Homo sapiens) (UniProt P42224+Q96SW2); assay: Protac activity at CRBN/STAT1 in human SUDHL1 cells assessed as degradation of STAT1 at 0.01 to 10 uM incubated for 18 hrs by Western blot analysis; type: cell-based; summary of the method: as §1
[6] = target: Protein cereblon/Signal transducer and activator of transcription 4 (Homo sapiens) (UniProt Q96SW2+Q14765); assay: Protac activity at CRBN/STAT4 in human SUDHL1 cells assessed as degradation of STAT4 at 0.01 to 10 uM incubated for 18 hrs by Western blot analysis; type: cell-based; summary of the method: as §1
Sequence of Protein cereblon/Signal transducer and activator of transcription 4 (Homo sapiens) (Q14765 whole entry, looked up): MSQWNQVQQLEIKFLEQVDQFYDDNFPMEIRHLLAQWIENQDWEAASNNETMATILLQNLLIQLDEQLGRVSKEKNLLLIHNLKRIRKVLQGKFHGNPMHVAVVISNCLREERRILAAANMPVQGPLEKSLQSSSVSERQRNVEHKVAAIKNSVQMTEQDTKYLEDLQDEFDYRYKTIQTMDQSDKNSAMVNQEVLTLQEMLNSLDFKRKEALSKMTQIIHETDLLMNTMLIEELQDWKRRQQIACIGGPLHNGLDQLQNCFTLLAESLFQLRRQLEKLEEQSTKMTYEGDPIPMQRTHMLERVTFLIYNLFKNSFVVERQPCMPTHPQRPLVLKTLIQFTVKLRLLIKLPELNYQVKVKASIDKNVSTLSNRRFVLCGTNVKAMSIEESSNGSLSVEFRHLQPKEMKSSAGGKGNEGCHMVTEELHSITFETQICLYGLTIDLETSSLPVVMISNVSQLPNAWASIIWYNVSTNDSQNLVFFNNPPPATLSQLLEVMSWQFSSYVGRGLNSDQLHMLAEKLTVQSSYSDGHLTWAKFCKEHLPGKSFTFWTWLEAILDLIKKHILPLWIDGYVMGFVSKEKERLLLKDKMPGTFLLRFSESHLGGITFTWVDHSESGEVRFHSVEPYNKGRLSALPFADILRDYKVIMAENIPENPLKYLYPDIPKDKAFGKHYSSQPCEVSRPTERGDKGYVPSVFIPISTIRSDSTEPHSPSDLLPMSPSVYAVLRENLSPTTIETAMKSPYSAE
Sequence of Protein cereblon/Signal transducer and activator of transcription 4 (Homo sapiens) (Q96SW2 whole entry, looked up): as the sequence (Q96SW2 whole entry) above

[7] = target: Protein cereblon/Signal transducer and activator of transcription 5A (Homo sapiens) (UniProt P42229+Q96SW2); assay: Protac activity at CRBN/STAT5A in human SUDHL1 cells assessed as degradation of STAT5A at 0.01 to 10 uM incubated for 18 hrs by Western blot analysis; type: cell-based; summary of the method: as §1
Sequence of Protein cereblon/Signal transducer and activator of transcription 5A (Homo sapiens) (P42229 whole entry, looked up): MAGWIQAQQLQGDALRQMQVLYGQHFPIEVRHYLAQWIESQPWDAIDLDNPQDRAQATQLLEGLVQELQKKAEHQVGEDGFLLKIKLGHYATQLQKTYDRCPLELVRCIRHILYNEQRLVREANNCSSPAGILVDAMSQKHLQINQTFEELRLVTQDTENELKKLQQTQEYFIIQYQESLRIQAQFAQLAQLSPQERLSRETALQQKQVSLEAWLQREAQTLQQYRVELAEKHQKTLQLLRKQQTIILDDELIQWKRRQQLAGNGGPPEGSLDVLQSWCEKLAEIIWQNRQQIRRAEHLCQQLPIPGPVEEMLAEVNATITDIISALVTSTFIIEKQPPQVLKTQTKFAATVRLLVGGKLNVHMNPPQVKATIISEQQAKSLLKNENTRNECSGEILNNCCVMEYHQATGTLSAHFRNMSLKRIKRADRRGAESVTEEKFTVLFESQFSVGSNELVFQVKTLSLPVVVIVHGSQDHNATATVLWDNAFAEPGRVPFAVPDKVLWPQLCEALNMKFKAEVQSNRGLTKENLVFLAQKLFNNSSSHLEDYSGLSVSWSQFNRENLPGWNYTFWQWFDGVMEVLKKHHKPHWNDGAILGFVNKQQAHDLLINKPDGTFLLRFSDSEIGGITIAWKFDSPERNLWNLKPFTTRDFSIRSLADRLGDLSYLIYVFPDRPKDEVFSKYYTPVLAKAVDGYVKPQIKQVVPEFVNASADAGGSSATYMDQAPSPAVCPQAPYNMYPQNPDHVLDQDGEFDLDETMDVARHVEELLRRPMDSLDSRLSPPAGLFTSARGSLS
Sequence of Protein cereblon/Signal transducer and activator of transcription 5A (Homo sapiens) (Q96SW2 whole entry, looked up): as the sequence (Q96SW2 whole entry) above

[8] = target: T2, Protein cereblon/Signal transducer and activator of transcription 5B (Homo sapiens); assay: Protac activity at CRBN/STAT5B in human SUDHL1 cells assessed as degradation of STAT5B at 0.01 to 10 uM incubated for 18 hrs by Western blot analysis; type: cell-based; summary of the method: as §1
[9] = target: Protein cereblon/Signal transducer and activator of transcription 6 (Homo sapiens) (UniProt P42226+Q96SW2); assay: Protac activity at CRBN/STAT6 in human SUDHL1 cells assessed as degradation of STAT6 at 0.01 to 10 uM incubated for 18 hrs by Western blot analysis; type: cell-based; summary of the method: as §1
Homo sapiens [10] = species: Homo sapiens; assay: Selectivity index, ratio of protac activity at CRBN/STAT6 in human MOLM16 cells to protac activity at CRBN/STAT3 in human MOLM16 cells; type: cell-based
Summary of the method: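 Molm-16 cells treated 4 h with compound at 0.01–10 μM, or controls at 10 μM. Western blot of lysates: SDS–PAGE, PVDF, 1 h block in 5% blocker/TBST, primary and secondary antibodies, chemiluminescent detection. STAT1, -2, -4, -5A/B and -6 levels read against STAT3 to give degradation selectivity.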

Homo sapiens [11] = species: Homo sapiens; assay: Selectivity index, ratio of protac activity at CRBN/STAT1 in human SUDHL1 cells to protac activity at CRBN/STAT3 in human SUDHL1 cells; type: cell-based
Summary of the method: (§2)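 SU-DHL-1 cells treated 18 h with compound at 0.01–10 μM, or controls at 10 μM. Immunoblotting used SDS–PAGE, PVDF transfer, 1 h block in 5% blocker/TBST, primary and secondary antibodies and chemiluminescence. Levels of other STAT family members compared with STAT3 to express degradation selectivity.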

Homo sapiens [12] = species: Homo sapiens; assay: Selectivity index, ratio of protac activity at CRBN/STAT2 in human SUDHL1 cells to protac activity at CRBN/STAT3 in human SUDHL1 cells; type: cell-based; summary of the method: as §2
Homo sapiens [13] = species: Homo sapiens; assay: Selectivity index, ratio of protac activity at CRBN/STAT5B in human SUDHL1 cells to protac activity at CRBN/STAT3 in human SUDHL1 cells; type: cell-based; summary of the method: as §2
[14] = target: T3, Signal transducer and activator of transcription 1-alpha/beta (Homo sapiens, UniProt P42224); assay: Binding affinity to recombinant human His/SUMO-tagged STAT1 (132 to 713 residues) expressed in Escherichia coli Rosetta (DE3) incubated for 1 hr by fluorescence polarization assay
T3 sequence (P42224 whole entry): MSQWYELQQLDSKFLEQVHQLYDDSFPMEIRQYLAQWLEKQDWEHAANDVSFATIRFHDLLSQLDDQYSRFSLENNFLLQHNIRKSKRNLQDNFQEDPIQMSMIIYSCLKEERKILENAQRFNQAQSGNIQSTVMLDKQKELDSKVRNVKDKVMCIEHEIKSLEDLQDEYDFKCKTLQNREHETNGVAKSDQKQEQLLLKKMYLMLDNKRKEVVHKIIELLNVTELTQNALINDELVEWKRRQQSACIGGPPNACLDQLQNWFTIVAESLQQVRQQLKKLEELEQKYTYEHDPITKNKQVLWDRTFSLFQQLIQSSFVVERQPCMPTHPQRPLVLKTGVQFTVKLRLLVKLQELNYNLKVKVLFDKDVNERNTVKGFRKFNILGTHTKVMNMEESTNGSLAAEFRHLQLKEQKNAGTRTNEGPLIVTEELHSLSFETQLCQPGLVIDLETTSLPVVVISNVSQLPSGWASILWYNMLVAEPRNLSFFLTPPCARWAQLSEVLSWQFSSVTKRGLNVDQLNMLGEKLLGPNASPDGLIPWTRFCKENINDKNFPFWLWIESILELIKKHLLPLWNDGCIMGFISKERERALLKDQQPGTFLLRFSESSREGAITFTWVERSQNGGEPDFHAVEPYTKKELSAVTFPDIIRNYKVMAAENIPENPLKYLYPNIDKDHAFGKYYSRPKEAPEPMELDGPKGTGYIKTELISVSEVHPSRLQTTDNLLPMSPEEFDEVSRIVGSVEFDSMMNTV

SMILES: NC(=O)CC[C@H](NC(=O)[C@@H]1CC[C@@H]2CCN(C(=O)CCCCCC#Cc3cccc4c3CN(C3CCC(=O)NC3=O)C4=O)C[C@H](NC(=O)c3cc4cc(C(F)(F)P(=O)(O)O)ccc4[nH]3)C(=O)N21)C(=O)NC(c1ccccc1)c1ccccc1 (stereo not given in full)
- Kd [1]: 44 nM
- DC50 [2]: 60 nM
- IC50 (SU-DHL-1): 610 nM
- Activity [3]: inactive
- Activity [4]: Active
- Activity [5]: inactive
- Activity [6]: inactive
- Activity [7]: inactive
- Activity [8]: inactive
- Activity [9]: inactive
- Ratio (Homo sapiens [10]): > 100
- Ratio (Homo sapiens [11]): > 100
- Ratio (Homo sapiens [12]): > 100
- Ratio (Homo sapiens [13]): > 100
- Kd [14]: 1000 nM
